The results in this text go back to ChEMBL document CHEMBL5356984 (RSC Med Chem, 2023).

The structures appear in SMILES notation.

The subject of data set [1] is MCF7. Put plainly: Antiproliferative activity against human MCF7 cells assessed as inhibition of cell viability at 20 uM measured after 48 hrs by MTT assay relative to control. The data set is classed as functional. In general terms: Tetrazolium dyes change colour on reduction, which living cells bring about.
Data set [2] has as its system MCF7. The data set is described as follows: Antiproliferative activity against human MCF7 cells assessed as inhibition of cell viability measured after 48 hrs by MTT assay. Type of data set: functional, cell-based. The settings on record: MCF7, 48 h. Summed up: (§1)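 MTT cell viability read-out; IC50 obtained by non-linear regression of concentration–response data; values are mean ± SD of three independent experiments.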

The next data set concerns HCC1806. The data set is described as follows: Antiproliferative activity against human HCC1806 cells assessed as inhibition of cell viability measured after 48 hrs by MTT assay. Type of data set: functional, cell-based. The note with it: HCC1806, 48 h. Summed up:
as §1

The test system of a further data set is MDA-MB-231. Put plainly: Antiproliferative activity against human MDA-MB-231 cells assessed as inhibition of cell viability measured after 48 hrs by MTT assay. The data set is classed as functional, cell-based. The settings on record: MDA-MB-231, 48 h. Summed up: as §1
Another data set deals with MDA-MB-468. The data set is described as follows: Antiproliferative activity against human MDA-MB-468 cells assessed as inhibition of cell viability measured after 48 hrs by MTT assay. Type of data set: functional, cell-based. The note with it: MDA-MB-468, 48 h. Summed up:
as §1

Data set [3] can be described thus: Thermal stability of compound in boiling toluene at 120 degreeC assessed as time taken for compound decomposition at 1 mg/ml by HPLC analysis. The note with it: read-out: T50. Type of data set: physicochemical.
The test system of the next data set is HEK-293T. Put plainly: Cytotoxicity against HEK293T cells assessed as cell growth inhibition measured after 48 hrs by MTT assay. Type of data set: functional, cell-based. The note with it: Homo sapiens. Summed up:
as §1

The next data set concerns SK-BR-3. Put plainly: Antiproliferative activity against human SK-BR-3 cells assessed as inhibition of cell viability measured after 48 hrs by MTT assay. Type of data set: functional, cell-based. The note with it: SK-BR-3, 48 h. A digest of the protocol:
as §1

A further data set has as its system BT-474. The data set is described as follows: Antiproliferative activity against human BT-474 cells assessed as inhibition of cell viability measured after 48 hrs by MTT assay. The data set is classed as functional, cell-based. The settings on record: BT-474, 48 h. Summed up: as §1

One may read the inhibition as the relative decrease from the control value, in per cent. As a reminder, the IC50 is the concentration needed to halve the response being measured. `COc1cc(/C=C/C(=O)/C=C/N(C)CCN(C)C)cc(OC)c1`: the inhibition at 20 µM in the data set on MCF7 [1] was > 50%. For the same compound, the IC50 was 16.7 µM with MCF7 [2], 14.7 µM in the data set on HCC1806, 12.9 µM with MDA-MB-231 and > 20 µM in the data set with MDA-MB-468.

As for `CC(C)=CCC[C@]1(C)/C=C/[C@@H](OC(=O)C=C(C)C)[C@](C)(O)/C=C/C(=O)/C(CN2CCN(C)CC2)=C\C1`, the half-life at 1 mg/ml in data set [3] is < 5 min.

As for `COC1=C2C[C@@H](C)C[C@H](OC)[C@H](O)[C@@H](C)/C=C(\C)[C@H](OC(N)=O)[C@@H](OC)/C=C\C=C(/C)C(=O)NC(=CC1=O)C2=O` [GELDANAMYCIN], the IC50 with HEK-293T is 0.53 µM; with MCF7 [2] it was 0.13 µM; with HCC1806, 0.12 µM; in the data set on MDA-MB-231 it was 0.15 µM; with MDA-MB-468, 0.033 µM; in the data set on SK-BR-3 it was 0.033 µM. Also, the IC50 in the data set on BT-474 was determined as 0.027 µM.

As to `COc1cc(/C=C/C(=O)/C=C/N2CCN(C)CC2)cc(OC)c1`, in the data set with MCF7 [1], the inhibition at 20 µM is > 50%. Also, the IC50 is 14.2 µM in the data set with MCF7 [2], 14.8 µM in the data set on HCC1806, 9.13 µM with MDA-MB-231 and > 20 µM with MDA-MB-468.

Consider `CO[C@@H]1[C@@H](OC(N)=O)[C@@H](O)[C@H](Oc2ccc3c(O)c(NC(=O)c4ccc(O)c(CC=C(C)C)c4)c(=O)oc3c2C)OC1(C)C` [NOVOBIOCIN], for which, in the data set with HEK-293T, the IC50 was > 100 µM.

Consider `CN1CCN(/C=C/C(=O)/C=C/c2cccc3c2OCO3)CC1`, for which, in the data set with MCF7 [1], the inhibition at 20 µM is > 50%. In addition, the IC50 was 12.9 µM in the data set on MCF7 [2], 13.2 µM in the data set with HCC1806, 8.14 µM in the data set with MDA-MB-231 and > 20 µM in the data set with MDA-MB-468.
